How the values were obtained:
Type in all cases: functional
Mus musculus [1] = assay: Compound was tested for Trypanocidal Activity in mice at 10 mg/kg; 0/5
Mus musculus [2] = assay: Compound was tested for Trypanocidal Activity in mice at 25 mg/kg; 0/5
Mus musculus [3] = assay: Compound was tested for Trypanocidal Activity in mice at 15 mg/kg; 0/5
Mus musculus [4] = assay: Compound was tested for Trypanocidal Activity in mice at 40 mg/kg; 0/5
Mus musculus [5] = assay: Compound was tested for Trypanocidal Activity in mice at 6 mg/kg; 14/20
Mus musculus [6] = assay: Compound was tested for Trypanocidal Activity in mice at 10 mg/kg; 10/10
Mus musculus [7] = assay: Compound was tested for Trypanocidal Activity in mice at 4 mg/kg; 11/20
Mus musculus [8] = organism: Mus musculus; assay: Effective dose against Trypanosoma brucei infection in mice
In short: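 Female Swiss-Webster mice (20–25 g) were infected ip with 5×10^4 T. brucei EATRO 110 organisms in fresh mouse blood diluted with minimum essential medium. Groups of 5 or 10 received a single ip dose in normal saline (solution or milled suspension, 20 μL/g) 6 h post-infection. Deaths within 72 h were scored as toxic. Survivors aparasitemic at 28 days (tail-blood wet films, phase contrast) counted as cures. ED50 was computed by Bliss/Litchfield–Wilcoxon, excluding toxic dosages.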

Mus musculus [9] = assay: Compound was tested for Trypanocidal Activity in mice at 1.5 mg/kg; 0/15
Mus musculus [10] = assay: Compound was tested for Trypanocidal Activity in mice at 25 mg/kg; 8/10
Mus musculus [11] = assay: Compound was tested for Trypanocidal Activity in mice at 60 mg/kg; 0/5
Mus musculus [12] = assay: Compound was tested for Trypanocidal Activity in mice at 2.5 mg/kg; 3/20
Mus musculus [13] = assay: Compound was tested for Trypanocidal Activity in mice at 15 mg/kg; 9/10
Mus musculus [14] = assay: Compound was tested for Trypanocidal Activity in mice at 100 mg/kg; 0/5
Mus musculus [15] = assay: Compound was tested for Trypanocidal Activity in mice at 40 mg/kg; 10/10
Mus musculus [16] = assay: Compound was tested for Trypanocidal Activity in mice at 15 mg/kg; 0/10
Mus musculus [17] = assay: Compound was tested for Trypanocidal Activity in mice at 150 mg/kg; 0/5
Mus musculus [18] = assay: Compound was tested for Trypanocidal Activity in mice at 6 mg/kg; 17/20
Mus musculus [19] = assay: Compound was tested for Trypanocidal Activity in mice at 60 mg/kg; 3/5
Mus musculus [20] = assay: Compound was tested for Trypanocidal Activity in mice at 4 mg/kg; 10/20
Mus musculus [21] = assay: Compound was tested for Trypanocidal Activity in mice at 10 mg/kg; 20/20
Mus musculus [22] = assay: Compound was tested for Trypanocidal Activity in mice at 25 mg/kg; 18/20
Mus musculus [23] = assay: Compound was tested for Trypanocidal Activity in mice at 1.5 mg/kg; 0/10
Mus musculus [24] = assay: Compound was tested for Trypanocidal Activity in mice at 2.5 mg/kg; 1/10
Mus musculus [25] = assay: Compound was tested for Trypanocidal Activity in mice at 15 mg/kg; 19/20
Mus musculus [26] = assay: Compound was tested for Trypanocidal Activity in mice at 10 mg/kg; 1/20
Mus musculus [27] = assay: Compound was tested for Trypanocidal Activity in mice at 15 mg/kg; 11/20
Mus musculus [28] = assay: Compound was tested for Trypanocidal Activity in mice at 40 mg/kg; 1/5
Mus musculus [29] = assay: Compound was tested for Trypanocidal Activity in mice at 6 mg/kg; 0/10
Mus musculus [30] = assay: Compound was tested for Trypanocidal Activity in mice at 25 mg/kg; 4/5
Mus musculus [31] = assay: Compound was tested for Trypanocidal Activity in mice at 0.15 mg/kg; 0/10
Mus musculus [32] = assay: Compound was tested for Trypanocidal Activity in mice at 1.0 mg/kg; 8/10
Mus musculus [33] = assay: Compound was tested for Trypanocidal Activity in mice at 0.6 mg/kg; 20/30
Mus musculus [34] = assay: Compound was tested for Trypanocidal Activity in mice at 0.4 mg/kg; 19/35
Mus musculus [35] = assay: Compound was tested for Trypanocidal Activity in mice at 0.25 mg/kg; 0/30
Mus musculus [36] = assay: Compound was tested for Trypanocidal Activity in mice at 15 mg/kg; 10/10
Mus musculus [37] = assay: Compound was tested for Trypanocidal Activity in mice at 2.5 mg/kg; 20/20
Mus musculus [38] = assay: Compound was tested for Trypanocidal Activity in mice at 4 mg/kg; 9/10
Mus musculus [39] = assay: Compound was tested for Trypanocidal Activity in mice at 1.5 mg/kg; 10/10
Mus musculus [40] = assay: Compound was tested for Trypanocidal Activity in mice at 6 mg/kg; 20/20
Mus musculus [41] = assay: Compound was tested for Trypanocidal Activity in mice at 4 mg/kg; 0/10
Mus musculus [42] = assay: Compound was tested for Trypanocidal Activity in mice at 100 mg/kg; 1/5
Mus musculus [43] = assay: Compound was tested for Trypanocidal Activity in mice at 25 mg/kg; 16/20
Mus musculus [44] = assay: Compound was tested for Trypanocidal Activity in mice at 6 mg/kg; 0/20
Mus musculus [45] = assay: Compound was tested for Trypanocidal Activity in mice at 60 mg/kg; 5/5
Mus musculus [46] = assay: Compound was tested for Trypanocidal Activity in mice at 10 mg/kg; 11/30
Mus musculus [47] = assay: Compound was tested for Trypanocidal Activity in mice at 15 mg/kg; 14/25
Mus musculus [48] = assay: Compound was tested for Trypanocidal Activity in mice at 40 mg/kg; 13/15

Br.C/C(=N\NC1=NCCN1)c1cccc(/C(C)=N/NC2=NCCN2)c1
Cures/total (Mus musculus [1]): 0
Cures/total (Mus musculus [2]): 0
Cures/total (Mus musculus [3]): 0
Cures/total (Mus musculus [4]): 0

C/C(=N\NC(=N)N)c1cc(C)cc(/C(C)=N/NC(=N)N)c1.Cl
Cures/total (Mus musculus [5]): 14
Cures/total (Mus musculus [6]): 10
Cures/total (Mus musculus [7]): 11
ED50 (Mus musculus [8]): 4.1 mg/kg
Cures/total (Mus musculus [9]): 0
Cures/total (Mus musculus [10]): 8
Cures/total (Mus musculus [11]): 0
Cures/total (Mus musculus [12]): 3
Cures/total (Mus musculus [13]): 9
Cures/total (Mus musculus [14]): 0
Cures/total (Mus musculus [15]): 10

C/C(=N\NC(=N)N)c1cc(/C(C)=N/NC(=N)N)c(C)nc1C.CS(=O)(=O)O.Cl.Cl
Cures/total (Mus musculus [16]): 0
Cures/total (Mus musculus [17]): 0
Cures/total (Mus musculus [11]): 0
Cures/total (Mus musculus [4]): 0
Cures/total (Mus musculus [14]): 0

C/C(=N\NC(=N)N)c1cccc(/C(C)=N/NC(=N)N)n1.Cl
Cures/total (Mus musculus [18]): 17
Cures/total (Mus musculus [19]): 3
Cures/total (Mus musculus [20]): 10
ED50 (Mus musculus [8]): 4.1 mg/kg
Cures/total (Mus musculus [21]): 20
Cures/total (Mus musculus [22]): 18
Cures/total (Mus musculus [23]): 0
Cures/total (Mus musculus [24]): 1
Cures/total (Mus musculus [14]): 0
Cures/total (Mus musculus [25]): 19
Cures/total (Mus musculus [15]): 10

C/C(=N\NC(=N)N)c1cncc(/C(C)=N/NC(=N)N)c1.Cl
Cures/total (Mus musculus [26]): 1
Cures/total (Mus musculus [27]): 11
Cures/total (Mus musculus [28]): 1
Cures/total (Mus musculus [29]): 0
Cures/total (Mus musculus [30]): 4

C/C(=N\NC(=N)N)c1cc(/C(C)=N/NC(=N)N)cc(/C(C)=N/NC(=N)N)c1.Cl
Cures/total (Mus musculus [31]): 0
Cures/total (Mus musculus [32]): 8
Cures/total (Mus musculus [6]): 10
Cures/total (Mus musculus [33]): 20
ED50 (Mus musculus [8]): 0.47 mg/kg
Cures/total (Mus musculus [34]): 19
Cures/total (Mus musculus [35]): 0
Mice cured (number) (Mus musculus [36]): 10
Cures/total (Mus musculus [37]): 20
Cures/total (Mus musculus [38]): 9
Cures/total (Mus musculus [11]): 0
Cures/total (Mus musculus [39]): 10
Cures/total (Mus musculus [40]): 20
Cures/total (Mus musculus [4]): 0
Cures/total (Mus musculus [30]): 4

C/C(=N\NC(=N)N)c1ccc(/C(C)=N/NC(=N)N)s1.CC(C)O.Cl
Cures/total (Mus musculus [41]): 0
Cures/total (Mus musculus [42]): 1
Cures/total (Mus musculus [43]): 16
ED50 (Mus musculus [8]): 14 mg/kg
Cures/total (Mus musculus [44]): 0
Cures/total (Mus musculus [45]): 5
Cures/total (Mus musculus [46]): 11
Cures/total (Mus musculus [47]): 14
Cures/total (Mus musculus [48]): 13

C/C(=N\NC(=N)N)c1cccc(/C(C)=N/NC(=N)N)c1N.Cl
Cures/total (Mus musculus [2]): 0
Cures/total (Mus musculus [3]): 0
Cures/total (Mus musculus [4]): 0

Reference: ChEMBL document CHEMBL1122798, “Trypanocidal 1,3-arylene diketone bis(guanylhydrazone)s. Structure-activity relationships among substituted and heterocyclic analogues” (1984)
